Source: ChEMBL document CHEMBL1121726, “Pyrazolopyrimidine nucleosides. 12. Synthesis and biological activity of certain pyrazolo[3,4-d]pyrimidine nucleosides related to adenosine” (1981)
Active and inactive are the calls of the source. The rule behind the calls is not given here.

What was measured:
[1] = test system: L1210; test: Number of mice surviving 1 day after 133 mg/kg administered; 1/6; type: functional, Mus musculus
[2] = test system: P388; test: Toxicity against P388 leukemic cells 1-9 days after administration of 25 mg/kg of the compound; No; type: functional, organism-based; parameters: dose 25 mg/kg; conditions: Mus musculus
Outline: (§1)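 Mice bearing L1210 or P388 leukemia were injected at the stated dose per injection on the listed days after tumor-cell inoculation. Host toxicity scores whether higher doses on the same schedule caused drug-induced shortening of life span: y = yes, n = no, nt = no higher dose tested.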

[3] = test system: P388 (Mus musculus); test: Increase in life span of tumor P388 leukemic mice 1-9 days after 9.3 mg/kg administered
[4] = test system: L1210; test: Increase in life span of tumor L1210 leukemic mice 1 day after 133 mg/kg administered; type: functional, Mus musculus
Outline: (§2)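 Mice bearing L1210 or P388 leukemia were injected with drug at the listed dose per injection on the listed days after tumor-cell inoculation. ILS was the percentage increase in life span of treated mice over untreated tumor-bearing controls.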

[5] = test system: L1210; test: Toxicity against L1210 leukemic cells 1 day after administration of 133 mg/kg of the compound; No; type: functional, organism-based; parameters: dose 133 mg/kg; conditions: Mus musculus; outline: as §1
[6] = test system: P388; test: Increase in life span of tumor P388 leukemic mice 1-9 days after 25 mg/kg administered; type: functional, Mus musculus
[7] = test system: L1210; test: In vitro inhibition of growth of L1210 mouse leukemic cells; type: functional; conditions: read-out: ID50 (the source's name)
Outline: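 L1210 cells grown in static suspension culture in Fischer's medium for leukemic cells of mice, exposed to a range of test-compound concentrations. Growth rate measured over 3 days.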

[8] = test system: L1210; test: Number of mice surviving 1-5 days after 200 mg/kg administered; 2/6; type: functional, Mus musculus
[9] = test system: L1210; test: Toxicity against L1210 leukemic cells 1-5 days after administration of 200 mg/kg of the compound; nt= No higher dose tested; type: functional, organism-based; parameters: dose 200 mg/kg; conditions: Mus musculus
Outline: (§3)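 Host toxicity was scored in leukemia-bearing mice as drug-induced shortening of life span when higher doses were given on the same schedule: y = yes, n = no, nt = no higher dose tested.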

[10] = test system: L1210; test: Increase in life span of tumor L1210 leukemic mice 1-5 days after 200 mg/kg administered; type: functional, Mus musculus; outline: as §2
[11] = test system: P388; test: Increase in life span of tumor P388 leukemic mice 1-9 days after 6 mg/kg administered; type: functional, Mus musculus; outline: as §2
[12] = test system: P388; test: Toxicity against P388 leukemic cells 1-9 days after administration of 6 mg/kg of the compound; y= Yes; type: functional, organism-based; parameters: dose 6 mg/kg; conditions: Mus musculus; outline: as §3
[13] = test system: L1210; test: Toxicity against L1210 leukemic cells 1-9 days after administration of 100 mg/kg of the compound; nt= No higher dose tested; type: functional, organism-based; parameters: dose 100 mg/kg; conditions: Mus musculus; outline: as §1
[14] = test system: L1210; test: Increase in life span of tumor L1210 leukemic mice 1-9 days after 100 mg/kg administered; type: functional, Mus musculus; outline: as §2
[15] = test system: L1210; test: Toxicity against L1210 leukemic cells 1-5 days after administration of 200 mg/kg of the compound; Yes; type: functional, organism-based; parameters: dose 200 mg/kg; conditions: Mus musculus; outline: as §1
[16] = test system: L1210; test: Increase in life span of tumor L1210 leukemic mice 1-5 day after 200 mg/kg administered; type: functional, Mus musculus; outline: as §2
[17] = test system: L1210; test: Increase in life span of tumor L1210 leukemic mice 1-5 days after 50 mg/kg administered; type: functional, Mus musculus; outline: as §2
[18] = test system: L1210; test: Toxicity against L1210 leukemic cells 1-5 days after administration of 50 mg/kg of the compound; Yes; type: functional, organism-based; parameters: dose 50 mg/kg; conditions: Mus musculus; outline: as §1
[19] = test system: L1210; test: […] against L1210 leukemic cells 1-5 days after administration of 200 mg/kg of the compound; Yes; type: functional, organism-based; parameters: dose 200 mg/kg; conditions: Mus musculus
[20] = test system: L1210; test: Toxicity against L1210 leukemic cells 1-5 days after administration of 25 mg/kg of the compound; Yes; type: functional, organism-based; parameters: dose 25 mg/kg; conditions: Mus musculus; outline: as §1
[21] = test system: P388; test: Toxicity against P388 leukemic cells 1,5,9 days after administration of 100 mg/kg of the compound; Yes; conditions: Mus musculus
[22] = test system: P388; test: Increase in life span of tumor P388 leukemic mice 1,5,9 days after 100 mg/kg administered
[23] = test system: L1210; test: Number of mice surviving 1-5 days after 25 mg/kg administered; 1/12; type: functional, Mus musculus
[24] = test system: L1210; test: Increase in life span of tumor L1210 leukemic mice 1-5 days after 25 mg/kg administered; type: functional, Mus musculus; outline: as §2
[25] = test system: L1210; test: Increase in life span of tumor L1210 leukemic mice 1-9 days after 200 mg/kg administered; type: functional, Mus musculus; outline: as §2
[26] = test system: L1210; test: Toxicity against L1210 leukemic cells 1-9 days after administration of 200 mg/kg of the compound; Yes; type: functional, organism-based; parameters: dose 200 mg/kg; conditions: Mus musculus; outline: as §1
[27] = test system: L1210; test: […] against L1210 leukemic cells 1-5 days after administration of 100 mg/kg of the compound; Yes; type: functional, organism-based; parameters: dose 100 mg/kg; conditions: Mus musculus
[28] = test system: L1210; test: Increase in life span of tumor L1210 leukemic mice 1-5 days after 100 mg/kg administered; type: functional; conditions: Mus musculus; outline: as §2
[29] = test system: L1210; test: Increase in life span of tumor L1210 leukemic mice 1-5 days after 400 mg/kg administered; type: functional, Mus musculus; outline: as §2
[30] = test system: L1210; test: Toxicity against L1210 leukemic cells 1-5 days after administration of 400 mg/kg of the compound; nt= No higher dose tested; type: functional, organism-based; parameters: dose 400 mg/kg; conditions: Mus musculus; outline: as §1
[31] = test system: L1210; test: […] against L1210 leukemic cells 1-9 days after administration of 400 mg/kg of the compound; No higher dose tested; type: functional, organism-based; parameters: dose 400 mg/kg; conditions: Mus musculus
[32] = test system: L1210; test: Increase in life span of tumor L1210 leukemic mice 1-9 days after 400 mg/kg administered; type: functional, Mus musculus; outline: as §2
[33] = test system: L1210; test: Increase in life span of tumor L1210 leukemic mice 1-5 days after 12.5 mg/kg administered; type: functional, Mus musculus; outline: as §2
[34] = test system: L1210; test: […] against L1210 leukemic cells 1-5 days after administration of 12.5 mg/kg of the compound; Yes; conditions: Mus musculus

With Nc1ncnc2c1ncn2[C@@H]1O[C@H](CO)[C@@H](O)[C@H]1O [ADENOSINE] the Cures [1] was 1, the Toxicity [2] was “Not toxic” and the ILS [3] was 24. The ILS [4] was 48, the Toxicity [5] was “Not toxic” and the ILS [6] was 54. The IC50 [7] was 0.4 µM.
In the case of NC(=O)c1nn(C2O[C@H](CO)[C@@H](O)[C@H]2O)c2ncnc(N)c12 (stereo partly drawn), the Cures [8] is reported as 2, the Toxicity [9] is reported as “No higher dose tested” and the ILS [10] is reported as 136. The ILS [11] was 90, the IC50 [7] was 0.1 µM and the Toxicity [12] was “No higher dose tested”.
With N#Cc1nn(C2O[C@H](CO)[C@@H](O)[C@H]2O)c2ncnc(N)c12 (stereo partly drawn) the Toxicity [13] was “No higher dose tested”, the ILS [14] was 27 and the IC50 [7] was 0.079 µM.
With CSc1ncnc2c1cnn2C1O[C@H](CO)[C@@H](O)[C@H]1O (stereo partly drawn) the Toxicity [15] was “Active”, the ILS [16] was 19 and the IC50 [7] was 9 µM.
With CNc1ncnc2c1cnn2C1O[C@H](CO)[C@@H](O)[C@H]1O (stereo partly drawn) the ILS [17] was 4, the Toxicity [18] was “Active” and the IC50 [7] was greater than 100 µM.
For O=[N+]([O-])c1ccc(CSc2ncnc3c2cnn3C2O[C@H](CO)[C@@H](O)[C@H]2O)cc1 (stereo partly drawn), the Toxicity [19] was “Active” and the ILS at 200 mg/kg ([10]; Mus musculus, L1210) was 1%.
For N/C(=N\O)c1nn(C2O[C@H](CO)[C@@H](O)[C@H]2O)c2ncnc(N)c12 (stereo partly drawn), the Toxicity [20] was “Active”, the Toxicity [21] was “Active” and the ILS [22] was 33. For the same compound, the Cures [23] was 1, the ILS [24] was 78 and the IC50 [7] was 0.18 µM.
In the case of NNc1ncnc2c1cnn2C1O[C@H](CO)[C@@H](O)[C@H]1O (stereo partly drawn), the ILS [25] is reported as 12, the Toxicity [26] is reported as “Active” and the IC50 [7] is reported as 60 µM.
C=CCSc1ncnc2c1cnn2C1O[C@H](CO)[C@@H](O)[C@H]1O (stereo partly drawn) was tested, and the Toxicity [27] was “Active” and the ILS at 100 mg/kg [28] was 2%.
In the case of COC(=N)c1nn(C2O[C@H](CO)[C@@H](O)[C@H]2O)c2ncnc(N)c12 (stereo partly drawn), the ILS [29] is reported as 64 and the Toxicity [30] is reported as “No higher dose tested”.
OC[C@H]1OC(n2ncc3c(N/N=C/c4ccc(N(CCCl)CCCl)cc4)ncnc32)[C@H](O)[C@@H]1O (stereo partly drawn) was tested, and the Toxicity [31] was “No higher dose tested”, the ILS [32] was -7 and the IC50 [7] was roughly 10 µM.
OC[C@H]1OC(n2ncc3c(NO)ncnc32)[C@H](O)[C@@H]1O (stereo partly drawn) was tested, and the ILS [33] was 14, the Toxicity [34] was “Active” and the IC50 [7] was 10 µM.
